Data as given in PubChem BioAssay.
Inconclusive results are not listed.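 How the source made its calls, unless noted: active means growth inhibition above 25% in both replicates, a cutoff set 3 SD above the mean; inconclusive means above 25% in only one replicate; inactive means the rest.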

What was measured:
[1] = S. cerevisiae growth inhibition in permissive medium (OD615), pilot counter-assay for S. cerevisiae lifespan shortening project, permissive growth control (AID 705); conditions: OD615, 24 h, at 10 µM, active compounds read high
How it was run: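 System – S. cerevisiae with engineered DeaD lifespan system · Buffer or medium – SC raffinose/galactose permissive medium · Schedule – cells pre-grown 4 h, then 24 h compound exposure, 30 °C humidified · Technique – culture turbidity as optical density at 615 nm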

[2] = S. cerevisiae growth inhibition in restrictive medium, OD615, pilot screen, restrictive growth control, yeast lifespan reduction project (AID 706;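 active means growth inhibition above a set limit, 3 SD over mean compound inhibition, in both replicates, cut at about 43% in these data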;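 further: modified DeaD lifespan yeast strain shifted to restrictive glucose medium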); conditions: OD615, 48 h, at 10 µM, active compounds read high
How it was run: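 Material: engineered S. cerevisiae DeaD strain / Medium: glucose-based CSMM-D restrictive medium / Compound: single dose of 10 µM compound final, 0.25% DMSO / Timing: 4 h pre-incubation, 48 h exposure at 30 °C / Technique: OD615 absorbance reading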

[3] = doxorubicin toxicity protection in MRP-1 cells – H69AR cells, CellTiter-Glo, duplicate, MRP-1 activator project, pilot screen (AID 807;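 active means viability increase at or above a cutoff of the median across tested compounds plus 3 SD, cut at about 8.5% in these data, passing the limit was not always enough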;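 further: compound pretreatment 18-22 h then 72 h combined with doxorubicin; 0% = doxorubicin alone and 100% = vehicle without doxorubicin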); conditions: H69AR viability with doxorubicin, CellTiter-Glo luminescence; at 10 µM; active compounds read high
[4] = viability of HCT116 without oncogenic beta-catenin – human colon tumor cells, pilot screen (AID 823;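 active means cell viability at or below a set limit in both duplicate runs, the limit being the all-compound median minus 4 SD, cut at about 23% in these data, passing the limit was not always enough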;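 further: 0% = wells killed by 20 µM Hyamine and 100% = untreated DMSO cell wells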); conditions: HCT116 beta-catenin knockout viability, CellTiter-Glo, 60 h; at 10 µM; active compounds read low
[5] = viability of PTEN-null HCT116 cells – cell-based, HCT116 clonal line, CellTiter-Glo, pilot screen (AID 824;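 active means viability at or below 27.92% in each of two runs, the all-compound median minus 4 SD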;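 further: 0% = 20 µM Hyamine control and 100% = vehicle cell control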); conditions: HCT116 PTEN-deleted viability, 60 h, at 10 µM, active compounds read low
[6] = RAM pathway blockade in budding yeast – dse1pr::URA3 reporter, 5-FOA selection, pilot screen (AID 869;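 active means inhibition over a set limit, the all-compound mean plus 3 SD, in both replicate runs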;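 further: 0% = DMSO wells with no growth and 100% = 10 µM 1-NA-PP1 with full growth; RAM network block rescues cells from 5-FOA so hits raise OD615 growth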); conditions: S. cerevisiae dse1pr::URA3 5-FOA growth, OD615, 2 d, at 10 µM, active compounds read high
[7] = RAM signaling pathway blockade in yeast – S. cerevisiae, Pdr1DBD-CYC8 efflux-inhibited sensitized strain, primary screen (AID 1298;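 active means RAM network inhibition above 8.4% in each of two replicates, 3 SD over the compound average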;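 further: 0% = DMSO untreated cells without growth and 100% = 10 µM 1-NA-PP1 full growth; higher means more yeast growth rescued from 5-FOA killing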); conditions: S. cerevisiae cbk1-as DSE1-URA3 strain, 5-FOA growth OD615, 2 d; at 50 µM; active compounds read high

CC(=O)Nc1ccc(OC(=O)N(C)c2ccccc2)cc1
inactive: growth inhibition [1] 1.69% | growth inhibition [2] -3.19% | viability increase [3] 0.24% | viability [4] 105% | viability [5] 100% | inhibition [6] 3.04% | RAM network inhibition [7] 3.59%

O=C(Cc1ccccc1)Oc1cccc(N2C(=O)CCC2=O)c1
inactive: growth inhibition [1] -15.7% | growth inhibition [2] -12.2% | viability increase [3] -0.69% | viability [4] 101% | viability [5] 94.8% | inhibition [6] 1.23% | RAM network inhibition [7] 3.42%

Cc1ccc2c(c1)C1CN(C)CCC1N2C(=O)Cn1nnc(-c2ccccc2F)n1 (centres undefined)
inactive: growth inhibition [1] 6.06% | growth inhibition [2] -9.18% | viability increase [3] -5.58% | viability [4] 85.2% | viability [5] 83.8% | inhibition [6] 0.18% | RAM network inhibition [7] 3.31%

CC1(C)C(c2ccccc2)=NC(c2cccnc2)=[N+]1[O-]
inactive: growth inhibition [1] -4.62% | growth inhibition [2] -3.12% | viability increase [3] 1.13% | viability [4] 98.7% | viability [5] 89.4% | inhibition [6] -0.02% | RAM network inhibition [7] -0.36%

O=C1CCCC2=C1C(c1cccnc1)Nc1ccccc1N2 (centres undefined)
inactive: growth inhibition [1] -12.3% | growth inhibition [2] -2.74% | viability increase [3] -1.06% | viability [4] 90.8% | viability [5] 99.2% | inhibition [6] 1.61% | RAM network inhibition [7] 4.54%

CC12CN3CC(C)(CN(C1)P3(=O)Oc1ccccc1)C2=O (centres undefined)
inactive: growth inhibition [1] -3.04% | growth inhibition [2] -8.29% | viability increase [3] -0.06% | viability [4] 101% | viability [5] 97.9% | inhibition [6] 2.22% | RAM network inhibition [7] 3.62%

O=C(c1ccc2c(c1)OCO2)N1CCC2(CC1)OCCO2
inactive: growth inhibition [1] -5.96% | growth inhibition [2] -4.21% | viability increase [3] 1.06% | viability [4] 102% | viability [5] 97.1% | inhibition [6] 0.85% | RAM network inhibition [7] -1.11%
